Data on 1 molecule can be found in ChEMBL document CHEMBL3085690, “Naturally occurring antimicrobial peptide OH-CATH30 selectively regulates the innate immune response to protect against sepsis” (J Med Chem, 2013).

Assay [1] concerns BMDM. Nature of the assay: Induction of CXCL11 mRNA up-regulation in mouse BMDM at 20 ug/ml after 3 hrs by qRT-PCR analysis. The class given is functional. Summed up: (§1)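 Murine BMDMs stimulated with peptide, then target mRNA quantified by qRT-PCR. Expression normalized to GAPDH, with untreated cells set to 1.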
(In general: Quantitative PCR measures a nucleic acid by following its amplification.)

The test system of assay [2] is BMDM. In words: Induction of CCL7 mRNA up-regulation in mouse BMDM at 20 ug/ml after 3 hrs by qRT-PCR analysis. The class given is functional. Summed up:
as §1

The subject of assay [3] is BMDM. In words: Increase of IL-10 protein level in mouse BMDM at 20 ug/ml after 18 hrs by ELISA. The format is functional. The gist of the method:
(§2)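 Bone marrow-derived macrophages (RPMI 1640, 10% FCS, 20% L929-conditioned medium) stimulated with peptide for 18 h. Cytokines and chemokines in culture supernatant quantified by sandwich ELISA. Mean ± SD from three independent experiments, unpaired t test.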

In assay [4] the test system is Mus musculus. Nature of the assay: Stimulation of innate immune response in Kunming mouse assessed as protection against CLP-induced mortality by measuring survival rate at 10 mg/kg, ip administered 2 hrs before bacterial infection measured up to 7 days. The format is functional. The note with it: route intraperitoneal.
The subject of assay [5] is Mus musculus. Nature of the assay: Stimulation of innate immune response in Kunming mouse assessed as protection against drug-resistant Pseudomonas aeruginosa-induced mortality by measuring survival rate at 10 mg/kg, ip administered 5 hrs before bacterial infection measured up to 7 days. The note with it: route intraperitoneal. The class given is functional. The gist of the method:
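Female Kunming mice (18−22 g) were dosed ip in sterile saline at 10 mg/kg, 5 h before ip challenge with clinical drug-resistant isolates: E. coli (n = 12), P. aeruginosa (n = 10) or S. aureus (n = 15). Survival was recorded for up to 7 days, with checks every 6 h and euthanasia by CO2 at the humane end point.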

In assay [6] the test system is Mus musculus. In words: Stimulation of innate immune response in Kunming mouse assessed as protection against Staphylococcus aureus ATCC 25923-induced mortality by measuring survival rate at 10 mg/kg, ip administered 5 hrs before bacterial infection measured up to 7 days. The class given is functional. The settings on record: route intraperitoneal. The gist of the method:
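Female Kunming mice (18−22 g) received a single ip dose in sterile saline 5 h before ip challenge with P. aeruginosa 27853 (8 × 10^7 CFU/mouse; n = 8) or S. aureus 25923 (2 × 10^8 CFU/mouse; n = 10). Mice were checked every 6 h for up to 7 days, with a humane end point. Curves were compared by log-rank test.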

In assay [7] the test system is Mus musculus. Nature of the assay: Stimulation of innate immune response in Kunming mouse assessed as protection against Escherichia coli ATCC 25922-induced mortality by measuring survival rate at 10 mg/kg, ip administered 3 hrs after bacterial infection measured up to 7 days. The format is functional, organism-based. Further details: dose 10 mg/kg. The gist of the method:
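Female Kunming mice were challenged ip with E. coli 25922 at 2.5 × 10^8 CFU/mouse (n = 10). Peptide at 10 mg/kg in sterile saline was given ip at −24 h or +3 h relative to inoculation. Mice were monitored every 6 h and mortality was recorded for up to 7 days, with humane end points. Survival curves were compared by log-rank test.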

In assay [8] the target is Transcription factor p65 (Mus musculus) (UniProt Q04207). Nature of the assay: Activation of NFkappaB p65 in mouse BMDM assessed as phosphorylation at 10 ug/ml after 15 to 30 mins by Western blotting. Summed up: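 BMDMs came from mouse bone marrow cultured in RPMI 1640 with 10% FCS and 20% L929-conditioned medium. After treatment, lysates were run on 10% SDS−PAGE, transferred to PVDF, blocked with 5% BSA, and probed for phospho-p65. Detection used an HRP anti-rabbit IgG secondary and chemiluminescence.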
Chain of Transcription factor p65 (Mus musculus) (Q04207 whole entry): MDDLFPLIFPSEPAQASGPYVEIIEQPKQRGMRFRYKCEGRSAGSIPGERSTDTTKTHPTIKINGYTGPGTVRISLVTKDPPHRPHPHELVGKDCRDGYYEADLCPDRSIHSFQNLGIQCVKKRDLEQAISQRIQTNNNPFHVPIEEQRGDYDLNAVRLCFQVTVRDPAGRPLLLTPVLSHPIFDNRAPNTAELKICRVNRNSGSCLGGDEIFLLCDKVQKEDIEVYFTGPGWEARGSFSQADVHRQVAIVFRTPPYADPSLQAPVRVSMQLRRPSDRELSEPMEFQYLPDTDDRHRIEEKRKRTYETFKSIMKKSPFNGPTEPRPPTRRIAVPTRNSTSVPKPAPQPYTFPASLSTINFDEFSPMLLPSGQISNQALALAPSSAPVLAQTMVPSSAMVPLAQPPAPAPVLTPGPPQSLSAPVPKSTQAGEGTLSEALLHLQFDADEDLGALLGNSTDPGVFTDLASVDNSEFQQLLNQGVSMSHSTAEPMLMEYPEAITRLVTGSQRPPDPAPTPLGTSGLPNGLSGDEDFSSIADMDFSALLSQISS

In assay [9] the target is MAP kinase p38 (Homo sapiens) (UniProt O15264+Q15759+Q16539+P53778). In words: Activation of p38 kinase in mouse BMDM assessed as phosphorylation at 10 ug/ml by Western blotting. The settings on record: TDE = time-dependent effect, target entry is the homologue from another species. The format is protein assay. Summed up:
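BMDMs cultured in RPMI 1640 with 10% FCS and 20% L929-conditioned medium. Lysates separated by 10% SDS-PAGE, blotted to PVDF and blocked in 5% BSA. Probed for phospho-JNK/JNK or phospho-p38/p38, then HRP goat anti-rabbit IgG, chemiluminescence read-out.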
Background: In western blotting, separated proteins are transferred to a membrane and probed.

The subject of assay [10] is BMDM. In words: Increase of CXCL2 production in mouse BMDM after 6 hrs by ELISA in presence of CD14 Ab. The format is functional.
Assay [11] has as its system RAW264.7. Nature of the assay: Inhibition of PGN-induced TNFalpha production in mouse RAW264.7 cells 2 to 50 ug/ml after 6 hrs by ELISA. The class given is functional, cell-based. A general note: ELISA stands for enzyme-linked immunosorbent assay.
Assay [12] deals with RAW264.7. Nature of the assay: Inhibition of LPS-induced nitric oxide production in mouse RAW264.7 cells 2 to 50 ug/ml after 6 hrs by ELISA. The format is functional, cell-based.
In assay [13] the test system is Mus musculus. In words: Stimulation of innate immune response in neutropenic Kunming mouse infected with Pseudomonas aeruginosa ATCC 27853 assessed as increase of resident monocytes/macrophagess in peritoneal lavage at 10 mg/kg, ip. The arrangement: dose 10 mg/kg. The format is functional, organism-based. The gist of the method: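 Mice were made neutropenic with ip cyclophosphamide, 150 mg/kg on day 0 and 100 mg/kg on day 3. They were then injected ip with peptide at 10 mg/kg. Peritoneal cells were collected up to 24 h afterwards and typed by flow cytometry after GR1/F4/80 staining.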

Assay [14] concerns Mus musculus. In words: Stimulation of innate immune response in Kunming mouse infected with Pseudomonas aeruginosa ATCC 27853 assessed as effect on IL-6 production in peritoneal lavage at 10 mg/kg, ip after 5 hrs by ELISA. The class given is functional, organism-based. Further details: dose 10 mg/kg.
Assay [15] deals with Mus musculus. In words: Stimulation of innate immune response in Kunming mouse assessed as increase of IL-6 level in peritoneal lavage at 10 mg/kg, ip after 5 hrs. The class given is functional, organism-based. Further details: dose 10 mg/kg. Summed up: (§3)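 Female Kunming mice (18−22 g) received a single ip injection of peptide at 10 mg/kg in sterile saline. Peritoneal lavage was collected in 2 mL of cold sterile saline 5 h later, and cytokines and chemokines were measured by ELISA. Data are mean ± SD from four mice, compared by unpaired t test.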

Assay [16] concerns Mus musculus. Nature of the assay: Stimulation of innate immune response in Kunming mouse assessed as increase of TNFalpha level in peritoneal lavage at 10 mg/kg, ip after 5 hrs. The format is functional, organism-based. Further details: dose 10 mg/kg. Summed up:
as §3

The subject of assay [17] is Mus musculus. In words: Stimulation of innate immune response in Kunming mouse assessed as increase of CXCL1 level in peritoneal lavage at 10 mg/kg, ip after 5 hrs. The format is functional, organism-based. The arrangement: dose 10 mg/kg. The gist of the method:
as §3

Assay [18] concerns Mus musculus. In words: Stimulation of innate immune response in Kunming mouse assessed as increase of IL-10 level in peritoneal lavage at 10 mg/kg, ip after 5 hrs. The format is functional, organism-based. The arrangement: dose 10 mg/kg. The gist of the method:
as §3

Assay [19] can be described thus: Increase of CXCL2 protein level in mouse BMDM at 10 ug/ml after 18 hrs by ELISA. The class given is functional. Summed up:
as §2

Assay [20] in a line: Increase of CXCL1 protein level in mouse BMDM at 10 ug/ml after 18 hrs by ELISA. The class given is functional. The gist of the method:
as §2

Assay [21] concerns BMDM. In words: Increase of CCL2 protein level in mouse BMDM at 20 ug/ml after 18 hrs by ELISA. The format is functional. The gist of the method:
as §2

The subject of assay [22] is BMDM. In words: Increase of CXCL2 protein level in mouse BMDM at 20 ug/ml after 18 hrs by ELISA. The class given is functional. Summed up: as §2
Assay [23] in a line: Induction of IL-1beta mRNA up-regulation in mouse BMDM at 20 ug/ml after 3 hrs by qRT-PCR analysis relative to control. The class given is functional. Summed up:
as §1

Assay [24] can be described thus: Induction of IL-17alpha mRNA up-regulation in mouse BMDM at 20 ug/ml after 3 hrs by qRT-PCR analysis relative to control. The class given is functional. Summed up:
as §1

Activity calls are given as the source filed them. The calls are words filed in the database; no cut-off is given here. Peptide text beside a SMILES is read from it. Where only a bound is given, the exact number is not on record here.

Turning to `CC[C@H](C)[C@H](NC(=O)[C@@H](NC(=O)[C@H](CCCNC(=N)N)NC(=O)[C@@H]1CCCN1C(=O)[C@H](CCCCN)NC(=O)[C@H](CCCCN)NC(=O)[C@H](Cc1ccccc1)NC(=O)[C@H](Cc1ccccc1)NC(=O)[C@H](CCCCN)NC(=O)[C@H](CCCCN)NC(=O)[C@H](C)NC(=O)[C@H](CCCNC(=N)N)NC(=O)[C@H](CCCCN)NC(=O)[C@H](CCCCN)NC(=O)[C@@H](NC(=O)[C@H](CO)NC(=O)[C@H](CC(N)=O)NC(=O)[C@H](CCCCN)NC(=O)[C@H](CC(C)C)NC(=O)[C@H](CCCCN)NC(=O)[C@H](CCCCN)NC(=O)[C@H](Cc1ccccc1)NC(=O)[C@H](Cc1ccccc1)NC(=O)[C@@H](N)CCCCN)C(C)C)C(C)C)C(=O)NCC(=O)N[C@H](C(=O)N[C@@H](CO)C(=O)N[C@H](C(=O)N1CCC[C@H]1C(=O)N[C@@H](Cc1ccccc1)C(=O)O)[C@@H](C)CC)C(C)C` (H-KFFKKLKNSVKKRAKKFFKKPRVIGVSIPF-OH), the outcome in the assay with BMDM [1], in the assay with BMDM [2], in the assay with BMDM [3], in the assay on Mus musculus [7], with BMDM [10] and in the assay on Mus musculus [13] was Active. In addition, the result in the assay on Mus musculus [17], in the assay on Mus musculus [18], in the assay on BMDM [21] and in the assay with BMDM [22] was Active. Besides, the survival at 10 mg/kg was 40% in the assay on Mus musculus [4], 95% in the assay on Mus musculus [5] and greater than 60% in the assay on Mus musculus [6]. The outcome (in [8]; with Mus musculus [14]; in the assay on Mus musculus [15]; in the assay with Mus musculus [16]) was inactive. Besides, the Activity entry in assay [9] was “tde”; in assay [19], 1450 pg/mL; in assay [20], 269 pg/mL. In the assay on RAW264.7 [11], the inhibition result was “inactive”. Besides, the inhibition entry with RAW264.7 [12] was “Active”. Further, the “fold change (FC)” value in assay [23] was determined as 2.5; in assay [24], 51.
